Results as given in ChEMBL document CHEMBL3792341, “Substituted quinazolinones as kinase inhibitors endowed with anti-fibrotic properties” (Eur J Med Chem, 2016).
Active and inactive are the calls of the source. The calls are words filed in the database; no cut-off is given here.

How the values were obtained:
[1] = target: T1, MAP kinase p38 (Homo sapiens) (UniProt O15264+Q15759+Q16539+P53778); assay: Inhibition of p38 MAPK phosphorylation in crohn's disease patient isolated ISEMF at 1 uM after 4 hrs by western blotting analysis
Method in brief: (§1)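 Primary human cells were treated with compound for 4 h. Lysates were made in RIPA buffer with phosphatase and protease inhibitors and cleared by centrifugation. Proteins were run on 10% SDS-PAGE and blotted to nitrocellulose. Blots were probed for phospho-p38 MAPK with an HRP secondary and ECL detection, then reprobed for total p38 MAPK as loading control. Duplicate experiments.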

[2] = species: Homo sapiens; assay: Antiproliferative activity against VEGF induced crohn's disease patient isolated ISEMF at 1 uM after 72 hrs by carboxyfluorescein diacetate succinimidyl ester dye-based FACS flow cytometric method; type: functional
Method in brief: (§2)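 Primary human HSCs (from collagenase/pronase digests of non-pathological liver, Percoll gradient) or ISEMFs (from collagenase-digested gut biopsies, CD90-checked) were CFSE-loaded for 10 min at 37 °C in PBS with 0.1% BSA. Loading was quenched with 5 volumes of ice-cold medium. After 16 h, cells were washed and given compound plus 1 ng/ml VEGF for 72 h. Read-out was dye partitioning by flow cytometry, as % CFSE-positive cells. Duplicate per cell batch; mean ± SE.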

[3] = target: Proto-oncogene tyrosine-protein kinase Src (Homo sapiens) (UniProt P12931); assay: Inhibition of human Src using myelin basic protein as substrate at 1 uM measured after 20 mins at 30 degC by liquid scintillation counting method in presence of [gamma-32P]-ATP
Chain of Proto-oncogene tyrosine-protein kinase Src (Homo sapiens) (P12931 2-536 limits assumed): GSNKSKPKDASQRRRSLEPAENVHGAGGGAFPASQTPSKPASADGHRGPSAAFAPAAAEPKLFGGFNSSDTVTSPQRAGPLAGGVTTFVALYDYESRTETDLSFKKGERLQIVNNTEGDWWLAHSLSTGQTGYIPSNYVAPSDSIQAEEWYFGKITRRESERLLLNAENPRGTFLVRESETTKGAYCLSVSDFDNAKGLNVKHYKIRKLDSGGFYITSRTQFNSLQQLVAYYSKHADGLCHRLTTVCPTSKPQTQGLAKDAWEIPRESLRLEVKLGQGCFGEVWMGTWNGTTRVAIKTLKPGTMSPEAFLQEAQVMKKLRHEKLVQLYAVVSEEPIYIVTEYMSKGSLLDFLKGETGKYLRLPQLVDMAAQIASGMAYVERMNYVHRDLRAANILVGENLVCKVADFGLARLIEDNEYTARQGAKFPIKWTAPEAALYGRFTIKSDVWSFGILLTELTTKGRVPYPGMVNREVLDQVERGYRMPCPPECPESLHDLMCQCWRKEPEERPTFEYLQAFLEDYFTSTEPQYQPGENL

[4] = Cytotoxicity against human HSC cells assessed as cell viability at 1 uM after 72 hrs by MTT assay; type: cell-based
Method in brief: (§3)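 MTT viability in primary human HSCs or ISEMFs seeded at 2 × 10³ cells/well. Cells were exposed to compound for 72 h, then to MTT 0.50 mg/ml for 4 h. Viability is expressed as % of the respective untreated cells. Triplicate per isolated cell batch.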

[5] = Reduction of COL1A1 mRNA expression in healthy human ISEMF at 1 uM by RT-PCR analysis; type: functional
Method in brief: (§4)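 HSCs or ISEMFs were treated with compound for 24 h. Total RNA was extracted and DNase I-treated, then used for quantitative PCR of the target transcript. Values were normalized to 18S rRNA and relative change was calculated by the ΔΔCT method. Triplicate per isolated cell batch.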

[6] = target: Serine/threonine-protein kinase mTOR (Homo sapiens) (UniProt P42345); assay: Inhibition of human mTOR using PHAS-1 as substrate at 1 uM measured after 20 mins at 30 degC by liquid scintillation counting method in presence of [gamma-32P]-ATP
[7] = target: Vascular endothelial growth factor receptor 2 (Homo sapiens) (UniProt P35968); assay: Inhibition of human KDR using […] as substrate at 1 uM measured after 20 mins at 30 degC by liquid scintillation counting method in presence of [gamma-32P]-ATP
Chain of Vascular endothelial growth factor receptor 2 (Homo sapiens) (P35968 whole entry): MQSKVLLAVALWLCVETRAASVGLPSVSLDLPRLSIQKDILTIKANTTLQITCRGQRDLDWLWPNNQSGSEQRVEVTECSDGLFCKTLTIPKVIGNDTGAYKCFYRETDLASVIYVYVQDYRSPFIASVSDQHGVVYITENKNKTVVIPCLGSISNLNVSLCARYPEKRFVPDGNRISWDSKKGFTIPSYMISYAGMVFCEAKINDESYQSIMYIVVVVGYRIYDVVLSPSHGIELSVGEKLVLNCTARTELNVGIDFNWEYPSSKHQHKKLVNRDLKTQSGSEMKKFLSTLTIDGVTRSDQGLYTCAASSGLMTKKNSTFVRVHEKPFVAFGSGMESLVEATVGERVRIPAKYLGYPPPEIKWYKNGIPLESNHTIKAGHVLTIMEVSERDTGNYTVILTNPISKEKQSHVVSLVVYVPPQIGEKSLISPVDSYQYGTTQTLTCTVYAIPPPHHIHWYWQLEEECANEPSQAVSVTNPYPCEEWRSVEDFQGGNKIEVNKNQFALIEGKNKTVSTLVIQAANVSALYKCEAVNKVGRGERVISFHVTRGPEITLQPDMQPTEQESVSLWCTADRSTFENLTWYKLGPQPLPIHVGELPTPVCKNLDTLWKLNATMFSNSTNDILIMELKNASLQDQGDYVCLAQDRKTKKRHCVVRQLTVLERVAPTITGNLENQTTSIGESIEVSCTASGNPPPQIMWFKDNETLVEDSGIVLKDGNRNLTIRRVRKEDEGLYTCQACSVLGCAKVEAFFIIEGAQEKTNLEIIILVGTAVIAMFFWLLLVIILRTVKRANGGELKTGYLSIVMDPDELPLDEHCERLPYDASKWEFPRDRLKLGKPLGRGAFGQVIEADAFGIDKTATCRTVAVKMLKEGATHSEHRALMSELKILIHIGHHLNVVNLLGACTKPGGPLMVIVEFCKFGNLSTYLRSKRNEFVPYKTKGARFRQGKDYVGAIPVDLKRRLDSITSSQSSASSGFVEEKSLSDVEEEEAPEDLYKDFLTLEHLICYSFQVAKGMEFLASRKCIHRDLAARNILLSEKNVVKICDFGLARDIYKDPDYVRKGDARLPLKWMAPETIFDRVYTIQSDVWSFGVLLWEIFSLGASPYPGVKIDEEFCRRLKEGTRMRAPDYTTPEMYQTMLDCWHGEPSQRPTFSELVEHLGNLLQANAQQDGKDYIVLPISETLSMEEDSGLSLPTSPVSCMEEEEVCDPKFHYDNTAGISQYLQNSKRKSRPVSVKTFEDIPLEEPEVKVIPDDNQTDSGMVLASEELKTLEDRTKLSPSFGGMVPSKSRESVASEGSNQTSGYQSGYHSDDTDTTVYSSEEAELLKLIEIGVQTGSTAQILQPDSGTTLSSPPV

[8] = Reduction of COL1A1 mRNA expression in crohn's disease patient isolated ISEMF at 1 uM by RT-PCR analysis; type: functional; settings: Homo sapiens; method in brief: as §4
[9] = Cytotoxicity against crohn's disease patient isolated ISEMF assessed as cell viability at 1 uM after 72 hrs by MTT assay; settings: human; method in brief: as §3
[10] = test system: HSC; assay: Antiproliferative activity against VEGF induced human HSC cells at 1 uM after 72 hrs by carboxyfluorescein diacetate succinimidyl ester dye-based FACS flow cytometric method; type: functional, cell-based; method in brief: as §2
[11] = Reduction of COL1A1 mRNA expression in healthy human HSC cells at 1 uM by RT-PCR analysis; type: functional, cell-based; method in brief: as §4
[12] = Cytotoxicity against healthy human ISEMF assessed as cell viability at 1 uM after 72 hrs by MTT assay; method in brief: as §3
[13] = target: Platelet-derived growth factor receptor beta (Homo sapiens) (UniProt P09619); assay: Inhibition of human PDGFR-beta at 1 uM measured after 20 mins at 30 degC by liquid scintillation counting method in presence of [gamma-32P]-ATP
Chain of Platelet-derived growth factor receptor beta (Homo sapiens) (P09619 whole entry): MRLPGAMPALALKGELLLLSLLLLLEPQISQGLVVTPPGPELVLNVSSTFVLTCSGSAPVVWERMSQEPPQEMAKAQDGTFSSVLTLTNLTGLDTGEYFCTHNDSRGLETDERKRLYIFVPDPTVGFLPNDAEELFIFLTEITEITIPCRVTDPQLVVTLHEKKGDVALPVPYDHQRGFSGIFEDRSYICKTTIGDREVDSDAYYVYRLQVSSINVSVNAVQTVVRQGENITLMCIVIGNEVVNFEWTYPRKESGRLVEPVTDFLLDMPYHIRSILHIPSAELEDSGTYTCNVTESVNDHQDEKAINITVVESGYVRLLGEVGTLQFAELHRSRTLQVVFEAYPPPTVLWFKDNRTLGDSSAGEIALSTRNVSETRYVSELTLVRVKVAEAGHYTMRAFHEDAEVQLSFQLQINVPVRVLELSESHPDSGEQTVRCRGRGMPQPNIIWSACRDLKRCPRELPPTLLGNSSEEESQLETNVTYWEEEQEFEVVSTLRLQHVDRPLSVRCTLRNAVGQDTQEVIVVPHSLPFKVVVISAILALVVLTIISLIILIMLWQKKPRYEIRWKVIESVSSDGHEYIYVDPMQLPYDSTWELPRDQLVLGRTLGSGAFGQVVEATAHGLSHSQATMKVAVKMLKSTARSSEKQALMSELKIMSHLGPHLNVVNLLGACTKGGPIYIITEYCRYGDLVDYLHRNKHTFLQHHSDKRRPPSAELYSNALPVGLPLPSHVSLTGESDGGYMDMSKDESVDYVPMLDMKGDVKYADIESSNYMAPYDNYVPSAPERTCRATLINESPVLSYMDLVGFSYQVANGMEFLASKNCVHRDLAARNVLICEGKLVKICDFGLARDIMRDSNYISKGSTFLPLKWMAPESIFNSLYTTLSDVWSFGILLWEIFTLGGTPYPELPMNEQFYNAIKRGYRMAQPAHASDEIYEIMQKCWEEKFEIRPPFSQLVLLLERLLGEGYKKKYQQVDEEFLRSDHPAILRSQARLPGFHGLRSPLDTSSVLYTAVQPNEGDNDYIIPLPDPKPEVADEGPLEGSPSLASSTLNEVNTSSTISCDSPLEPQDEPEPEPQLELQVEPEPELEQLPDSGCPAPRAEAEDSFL

[14] = species: Homo sapiens; assay: Antiproliferative activity against VEGF induced healthy human ISEMF at 1 uM after 72 hrs by carboxyfluorescein diacetate succinimidyl ester dye-based FACS flow cytometric method; type: functional; method in brief: as §2
[15] = target: Tyrosine-protein kinase ABL1 (Homo sapiens) (UniProt P00519); assay: Inhibition of human Abl1 using myelin basic protein as substrate at 1 uM measured after 20 mins at 30 degC by liquid scintillation counting method in presence of [gamma-32P]-ATP
Chain of Tyrosine-protein kinase ABL1 (Homo sapiens) (P00519 whole entry): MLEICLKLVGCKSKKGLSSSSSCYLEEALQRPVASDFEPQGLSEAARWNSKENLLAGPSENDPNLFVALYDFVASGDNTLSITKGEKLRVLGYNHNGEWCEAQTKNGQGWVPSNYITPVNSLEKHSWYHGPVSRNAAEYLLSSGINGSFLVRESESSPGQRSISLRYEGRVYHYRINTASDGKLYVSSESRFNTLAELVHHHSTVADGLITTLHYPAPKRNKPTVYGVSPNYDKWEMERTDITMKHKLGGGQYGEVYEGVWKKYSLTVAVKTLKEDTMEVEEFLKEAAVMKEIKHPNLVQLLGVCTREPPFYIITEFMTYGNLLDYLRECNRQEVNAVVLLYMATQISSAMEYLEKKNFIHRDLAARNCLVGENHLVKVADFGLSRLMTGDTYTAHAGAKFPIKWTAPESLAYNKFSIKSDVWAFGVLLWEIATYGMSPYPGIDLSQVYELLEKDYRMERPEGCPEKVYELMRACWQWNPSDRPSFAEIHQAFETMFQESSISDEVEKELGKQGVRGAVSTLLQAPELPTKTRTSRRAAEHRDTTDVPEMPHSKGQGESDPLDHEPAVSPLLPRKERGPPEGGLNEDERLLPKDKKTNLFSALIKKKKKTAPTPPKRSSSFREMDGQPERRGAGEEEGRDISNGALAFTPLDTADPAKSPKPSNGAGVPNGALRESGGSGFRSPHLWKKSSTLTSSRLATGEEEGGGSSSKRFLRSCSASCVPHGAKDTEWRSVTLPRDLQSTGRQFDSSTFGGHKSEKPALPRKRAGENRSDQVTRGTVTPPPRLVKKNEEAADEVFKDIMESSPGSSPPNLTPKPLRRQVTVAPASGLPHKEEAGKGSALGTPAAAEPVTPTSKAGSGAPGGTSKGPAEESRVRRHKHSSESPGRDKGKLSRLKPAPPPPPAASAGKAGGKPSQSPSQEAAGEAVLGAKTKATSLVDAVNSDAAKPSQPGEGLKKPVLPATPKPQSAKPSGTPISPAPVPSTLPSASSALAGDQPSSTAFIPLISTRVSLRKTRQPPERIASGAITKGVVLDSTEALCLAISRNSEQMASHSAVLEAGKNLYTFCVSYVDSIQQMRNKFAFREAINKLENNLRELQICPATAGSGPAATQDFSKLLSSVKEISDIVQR

[16] = target: T1, MAP kinase p38 (Homo sapiens); assay: Inhibition of p38 MAPK phosphorylation in human HSC cells at 1 uM after 4 hrs by western blotting analysis; type: cell-based; method in brief: as §1
[17] = species: Homo sapiens; assay: Inhibition of human PI3K using phosphatidylinositol 4,5-diphosphate as substrate at 1 uM measured after 20 mins at 30 degC by liquid scintillation counting method in presence of [gamma-32P]-ATP
[18] = target: Fibroblast growth factor receptor 1 (Homo sapiens) (UniProt P11362); assay: Inhibition of human FGFR1 using myelin basic protein as substrate at 1 uM measured after 20 mins at 30 degC by liquid scintillation counting method in presence of [gamma-32P]-ATP
Chain of Fibroblast growth factor receptor 1 (Homo sapiens) (P11362 22-822 limits assumed): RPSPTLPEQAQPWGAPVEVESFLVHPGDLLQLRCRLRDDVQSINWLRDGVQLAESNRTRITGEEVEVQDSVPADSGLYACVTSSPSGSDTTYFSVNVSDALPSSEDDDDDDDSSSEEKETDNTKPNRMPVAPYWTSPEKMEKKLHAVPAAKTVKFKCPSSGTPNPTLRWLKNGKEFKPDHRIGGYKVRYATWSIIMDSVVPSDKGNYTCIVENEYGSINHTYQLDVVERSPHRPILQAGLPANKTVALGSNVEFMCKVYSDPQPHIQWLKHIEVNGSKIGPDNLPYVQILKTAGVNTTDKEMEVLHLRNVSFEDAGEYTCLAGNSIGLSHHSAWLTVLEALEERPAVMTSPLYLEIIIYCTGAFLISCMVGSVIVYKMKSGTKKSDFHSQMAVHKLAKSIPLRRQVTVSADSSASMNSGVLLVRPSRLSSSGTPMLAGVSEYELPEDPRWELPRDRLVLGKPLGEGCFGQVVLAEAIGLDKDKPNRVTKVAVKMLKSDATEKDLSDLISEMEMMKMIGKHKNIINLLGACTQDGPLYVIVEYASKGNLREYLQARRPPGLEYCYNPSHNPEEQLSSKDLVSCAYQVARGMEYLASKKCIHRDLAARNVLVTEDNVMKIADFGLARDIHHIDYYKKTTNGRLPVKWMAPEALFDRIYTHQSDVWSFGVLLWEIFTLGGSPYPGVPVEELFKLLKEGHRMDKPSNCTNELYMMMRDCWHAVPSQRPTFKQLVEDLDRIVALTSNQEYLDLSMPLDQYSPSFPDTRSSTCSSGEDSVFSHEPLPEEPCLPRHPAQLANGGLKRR

[19] = Reduction of FN1 mRNA expression in human HSC cells at 1 uM by RT-PCR analysis; type: functional, cell-based; method in brief: as §4
[20] = Reduction of TIMP1 mRNA expression in crohn's disease patient isolated ISEMF at 1 uM by RT-PCR analysis; type: functional; settings: Homo sapiens; method in brief: as §4
[21] = Reduction of TIMP1 mRNA expression in human HSC cells at 1 uM by RT-PCR analysis; type: functional, cell-based; method in brief: as §4
[22] = Reduction of FN1 mRNA expression in healthy human ISEMF at 1 uM by RT-PCR analysis; type: functional; method in brief: as §4
[23] = Reduction of FN1 mRNA expression in crohn's disease patient isolated ISEMF at 1 uM by RT-PCR analysis; type: functional; settings: Homo sapiens; method in brief: as §4
[24] = Reduction of TIMP1 mRNA expression in healthy human ISEMF at 1 uM by RT-PCR analysis; type: functional; method in brief: as §4

inhibition [1]	inhibition [3]	inhibition [6]	inhibition [7]	inhibition [13]	inhibition [15]	inhibition [16]	inhibition [17]	inhibition [18]	SMILES	Activity [2]	Activity [4]	Activity [9]	Activity [10]	Activity [12]	Activity [14]	also measured
Active	0%	33%	44%	0%	0%	Active	5%	8%	COc1cc2ncn(CC(O)c3ccc(Br)cc3)c(=O)c2cc1OC (centres undefined)	Active	Non-toxic	Non-toxic	Active	Non-toxic	Active	Activity [5]: Active; Activity [8]: Active; Activity [11]: Active
Active	3%	30%	24%	37%	0%	Active	25%	13%	COc1cc2ncn(Cc3cccnc3Br)c(=O)c2cc1OC	Active	Non-toxic	Non-toxic	Active	Non-toxic	Active	Activity [19]: Active; Activity [20]: Active; Activity [21]: Active; Activity [22]: inactive; Activity [23]: Active; Activity [24]: inactive
